Measured values: PubChem BioAssay
Active and inactive are the calls of the source.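 How the source made its calls, unless noted: active means viability at or under a set limit in both replicates, limit being median viability minus 3 SD (cut at about 48% in these data, passing the limit was not always enough); inconclusive means at or under the limit in just one replicate; inactive means at or above the limit in both replicates.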

Legend:
[1] = Her2 expression decrease, cell viability multiplex – SKBR3 breast tumor cells, AlphaScreen, ATP viability, primary screen (AID 461;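 active means Her2 level under about 52% in both replicate screens, with viability over 70% of control, limit read from the data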;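 on Her2 level: lower value means less Her2 protein in the cells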;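 on viability: percent of carrier control wells set as 100% viability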); settings: SKBR3 Her2 protein level, 18-24 h, measured here: SKBR3 viability, ATP luminescence, at 10 µM
[2] = target: Receptor tyrosine-protein kinase erbB-2 (Homo sapiens) (UniProt P04626); experiment: as above; settings: 18-24 h, at 10 µM, stronger effect = lower value
Receptor tyrosine-protein kinase erbB-2 (Homo sapiens), sequence (P04626 whole entry, looked up): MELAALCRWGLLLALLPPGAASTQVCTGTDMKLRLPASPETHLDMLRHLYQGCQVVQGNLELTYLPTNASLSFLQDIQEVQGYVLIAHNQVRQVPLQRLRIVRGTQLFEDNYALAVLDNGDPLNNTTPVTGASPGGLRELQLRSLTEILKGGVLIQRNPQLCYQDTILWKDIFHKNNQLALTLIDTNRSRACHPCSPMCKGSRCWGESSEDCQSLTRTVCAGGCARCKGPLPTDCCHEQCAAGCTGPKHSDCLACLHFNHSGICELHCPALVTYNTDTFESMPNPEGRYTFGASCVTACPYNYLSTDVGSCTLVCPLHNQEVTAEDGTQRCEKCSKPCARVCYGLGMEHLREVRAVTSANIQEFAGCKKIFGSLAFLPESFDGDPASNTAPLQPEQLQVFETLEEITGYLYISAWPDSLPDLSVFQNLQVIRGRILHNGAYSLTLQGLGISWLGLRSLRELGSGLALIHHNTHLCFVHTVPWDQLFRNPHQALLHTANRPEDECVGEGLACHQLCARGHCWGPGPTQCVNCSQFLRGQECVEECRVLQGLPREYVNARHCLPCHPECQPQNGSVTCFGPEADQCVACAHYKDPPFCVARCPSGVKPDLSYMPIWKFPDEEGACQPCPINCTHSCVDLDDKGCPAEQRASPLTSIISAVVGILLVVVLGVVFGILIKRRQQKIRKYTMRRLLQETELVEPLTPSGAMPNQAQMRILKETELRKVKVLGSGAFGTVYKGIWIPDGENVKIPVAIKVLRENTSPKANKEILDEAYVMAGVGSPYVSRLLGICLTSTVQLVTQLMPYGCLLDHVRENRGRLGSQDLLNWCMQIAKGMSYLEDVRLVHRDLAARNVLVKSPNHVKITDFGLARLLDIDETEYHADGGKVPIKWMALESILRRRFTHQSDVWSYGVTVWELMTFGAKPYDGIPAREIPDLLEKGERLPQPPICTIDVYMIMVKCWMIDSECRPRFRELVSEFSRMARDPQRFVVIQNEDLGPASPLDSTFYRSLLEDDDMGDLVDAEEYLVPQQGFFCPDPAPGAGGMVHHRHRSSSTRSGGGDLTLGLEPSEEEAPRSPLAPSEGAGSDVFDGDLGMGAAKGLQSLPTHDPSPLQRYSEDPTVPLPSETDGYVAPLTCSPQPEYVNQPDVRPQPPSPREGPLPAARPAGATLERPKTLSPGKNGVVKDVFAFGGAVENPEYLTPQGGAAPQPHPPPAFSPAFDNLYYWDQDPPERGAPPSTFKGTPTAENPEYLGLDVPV

[3] = reduced viability of SK-BR-3 breast cancer cells – cell-based, 24 h, human, pilot screen (AID 572;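 active means viability at or below 10% of carrier control in both of two separate runs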;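 further: compound exposure lasted between 18 and 24 h rather than exactly 24 h; 100% = carrier-treated control wells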); settings: SK-BR-3 viability, CellTiter-Glo luminescence, at 10 µM, stronger effect = lower value
[4] = HUVEC growth inhibition – cell-based, human, primary screen (AID 575;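 active means viability at or below 30% in both replicate assays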;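 further: 100% = median of untreated cell wells with 0.1% DMSO on each plate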); settings: HUVEC proliferation, CellTiter-Glo luminescence, 72 h; at 10 µM; stronger effect = lower value
Summary of the method: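 Test system – primary HUVEC, no more than 12 passages · Dosing – one dose, 10 µM final, 0.1% DMSO · Times – 72 h treatment at 37 °C · Measured by – ATP-based CellTiter-Glo luminescent read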

[5] = H69AR cell proliferation blockers – human, duplicate replicates, primary screen (AID 580); settings: H69AR lung tumor cells viability, ATP luminescence, 72 h; at 10 µM; stronger effect = lower value;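 further: 100% = mean luminescence of untreated wells and 0% = no signal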
[6] = MRP1 drug-resistance reversers in H69AR cells – cell-based, doxorubicin co-treatment, pilot screen (AID 601;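 active means viability loss from added drug above about 55%, and viability with drug at most 40%, in both replicates, limit read from the data, passing the limit was not always enough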); settings: CellTiter-Glo, 72 h, at 10 µM; for differential viability (reversal): stronger effect = higher value
[7] = yeast transport mutant growth inhibition pilot in 384-well plates, post-Golgi transport modulator project (AID 636; in the data active means inhibition above about 31%); settings: absorbance 615 nm, about 18 h, stronger effect = higher value
[8] = growth suppression of yeast trafficking mutant, preliminary HTS, modulators of trafficking downstream of Golgi apparatus project, 1536-format plate, OD 615 nm (AID 637; in the data active means inhibition above about 30%); settings: yeast transport mutant growth, absorbance 615 nm, 18 h; stronger effect = higher value
[9] = H69AR cells + 2 uM doxorubicin, measured here: viability with 2 uM doxorubicin, stronger effect = lower value
[10] = H69AR cells, compound alone cytotoxicity

Compound: c1ccc(CC2CCN(C(c3cccs3)c3nnnn3C3CCCC3)CC2)cc1 (stereo not given)
- viability [1]: 102%
- Her2 level [2]: 128% (inactive)
- viability [3]: 102% (inactive)
- viability [4]: 91.9% (inactive)
- viability [5]: 93.4% (inactive)
- differential viability (reversal) ([6]; H69AR cells + 2 uM doxorubicin): -0.24% (inactive)
- viability [6, 9]: 93.7%
- viability [6, 10]: 93.4%
- inhibition [7]: 1.92% (inactive)
- inhibition [8]: -0.63% (inactive)

Compound: Nc1nnnn1/N=C/c1ccccn1
- viability [1]: 69%
- Her2 level [2]: 108% (inactive)
- viability [3]: 69% (inactive)
- viability [4]: 114% (inactive)
- viability [5]: 97.2% (inactive)
- differential viability (reversal) ([6]; H69AR cells + 2 uM doxorubicin): 11% (inactive)
- viability [6, 9]: 86.2%
- viability [6, 10]: 97.2%
- inhibition [7]: -4.73% (inactive)
- inhibition [8]: 24% (inactive)

Compound: Cc1nc2ccc(NC(=O)N3CCSCC3)cc2s1
- viability [1]: 89.5%
- Her2 level [2]: 107% (inactive)
- viability [3]: 89.5% (inactive)
- viability [4]: 108% (inactive)
- viability [5]: 94.3% (inactive)
- differential viability (reversal) ([6]; H69AR cells + 2 uM doxorubicin): -5.83% (inactive)
- viability [6, 9]: 100%
- viability [6, 10]: 94.3%
- inhibition [7]: 1.84% (inactive)
- inhibition [8]: 8.89% (inactive)

Compound: CN(C)S(=O)(=O)Nc1ccc(Br)cc1F
- viability [1]: 108%
- Her2 level [2]: 82.5% (inactive)
- viability [3]: 108% (inactive)
- viability [4]: 86.9% (inactive)
- viability [5]: 102% (inactive)
- differential viability (reversal) ([6]; H69AR cells + 2 uM doxorubicin): 13.6% (inactive)
- viability [6, 9]: 88.5%
- viability [6, 10]: 102%
- inhibition [7]: -5.2% (inactive)
- inhibition [8]: -8.1% (inactive)

Compound: c1ccc(CCn2nnnc2C(c2cccs2)N2CCOCC2)cc1 (stereo not given)
- viability [1]: 102%
- Her2 level [2]: 77.5% (inactive)
- viability [3]: 102% (inactive)
- viability [4]: 99.2% (inactive)
- viability [5]: 107% (inactive)
- differential viability (reversal) ([6]; H69AR cells + 2 uM doxorubicin): 12.8% (inactive)
- viability [6, 9]: 94%
- viability [6, 10]: 107%
- inhibition [7]: -5.62% (inactive)
- inhibition [8]: -1.59% (inactive)

Compound: COC(=O)c1[nH]c2cc(OC)ccc2c1NC(=O)CN1CCOCC1
- viability [1]: 116%
- Her2 level [2]: 90.5% (inactive)
- viability [3]: 116% (inactive)
- viability [4]: 95% (inactive)
- viability [5]: 94.3% (inactive)
- differential viability (reversal) ([6]; H69AR cells + 2 uM doxorubicin): 3.07% (inactive)
- viability [6, 9]: 91.3%
- viability [6, 10]: 94.3%
- inhibition [7]: 0% (inactive)
- inhibition [8]: -4.19% (inactive)

Compound: O=C1CC(c2ccc(S(=O)(=O)N3CCN(c4ccccc4)CC3)cc2)CN1 (stereo not given)
- viability [1]: 96%
- Her2 level [2]: 90% (inactive)
- viability [3]: 96% (inactive)
- viability [4]: 93% (inactive)
- viability [5]: 96.4% (inactive)
- differential viability (reversal) ([6]; H69AR cells + 2 uM doxorubicin): 1.82% (inactive)
- viability [6, 9]: 94.6%
- viability [6, 10]: 96.4%
- inhibition [7]: -7.3% (inactive)
- inhibition [8]: -10% (inactive)

Compound: COc1cc(OC)cc(-c2nnc(SCC(=O)Nc3cc(C)on3)o2)c1
- viability [1]: 92.5%
- Her2 level [2]: 81% (inactive)
- viability [3]: 92.5% (inactive)
- viability [4]: 82.7% (inactive)
- viability [5]: 79.6% (inactive)
- differential viability (reversal) ([6]; H69AR cells + 2 uM doxorubicin): -7.97% (inactive)
- viability [6, 9]: 87.6%
- viability [6, 10]: 79.6%
- inhibition [7]: -5.53% (inactive)
- inhibition [8]: -4.33% (inactive)

Compound: Cc1ccc(C)n1NC(=O)c1ccco1
- viability [1]: 90%
- Her2 level [2]: 90% (inactive)
- viability [3]: 90% (inactive)
- viability [4]: 87.2% (inactive)
- viability [5]: 94.8% (inactive)
- differential viability (reversal) ([6]; H69AR cells + 2 uM doxorubicin): -9.64% (inactive)
- viability [6, 9]: 104%
- viability [6, 10]: 94.8%
- inhibition [7]: -2.76% (inactive)
- inhibition [8]: -3.39% (inactive)

Compound: Cc1cccc2cc(CN(CCN3CCCC3)C(=O)NC3CCCCC3)c(=O)[nH]c12
- viability [1]: 83%
- Her2 level [2]: 78.5% (inactive)
- viability [3]: 83% (inactive)
- viability [4]: 76.5% (inactive)
- viability [5]: 91% (inactive)
- differential viability (reversal) ([6]; H69AR cells + 2 uM doxorubicin): -1.06% (inactive)
- viability [6, 9]: 92%
- viability [6, 10]: 91%
- inhibition [7]: -6.08% (inactive)
- inhibition [8]: -0.16% (inactive)

Compound: CN(C)CCN1C(=O)c2oc3ccc(Cl)cc3c(=O)c2C1c1cccc(Br)c1 (stereo not given)
- viability [1]: 102%
- Her2 level [2]: 72.5% (inactive)
- viability [3]: 102% (inactive)
- viability [4]: 87.9% (inactive)
- viability [5]: 77.1% (inactive)
- differential viability (reversal) ([6]; H69AR cells + 2 uM doxorubicin): 2.96% (inactive)
- viability [6, 9]: 74.2%
- viability [6, 10]: 77.1%
- inhibition [7]: -1.17% (inactive)
- inhibition [8]: -5.5% (inactive)

Compound: Cc1[nH]c2ccccc2c(=O)c1CN(C)Cc1ccccc1
- viability [1]: 92.5%
- Her2 level [2]: 95% (inactive)
- viability [3]: 92.5% (inactive)
- viability [4]: 100% (inactive)
- viability [5]: 91.8% (inactive)
- differential viability (reversal) ([6]; H69AR cells + 2 uM doxorubicin): 2.49% (inactive)
- viability [6, 9]: 89.3%
- viability [6, 10]: 91.8%
- inhibition [7]: -4.21% (inactive)
- inhibition [8]: -0.98% (inactive)

Compound: O=C(O)c1cc(-c2ccccc2Cl)n[nH]1
- viability [1]: 92%
- Her2 level [2]: 93.5% (inactive)
- viability [3]: 92% (inactive)
- viability [4]: 95.6% (inactive)
- viability [5]: 81% (inactive)
- differential viability (reversal) ([6]; H69AR cells + 2 uM doxorubicin): 1.79% (inactive)
- viability [6, 9]: 79.2%
- viability [6, 10]: 81%
- inhibition [7]: -2.34% (inactive)
- inhibition [8]: 2.38% (inactive)

Compound: CCOC(=O)C(NC(C)=O)(Nc1ccc(S(=O)(=O)Nc2nccs2)cc1)C(F)(F)F (stereo not given)
- viability [1]: 120%
- Her2 level [2]: 106% (inactive)
- viability [3]: 120% (inactive)
- viability [4]: 102% (inactive)
- viability [5]: 109% (inactive)
- differential viability (reversal) ([6]; H69AR cells + 2 uM doxorubicin): 3.07% (inactive)
- viability [6, 9]: 106%
- viability [6, 10]: 109%
- inhibition [7]: 0.39% (inactive)
- inhibition [8]: 8.57% (inactive)

Compound: CCCCC(=O)NCCc1cc2ccc(OC)cc2[nH]c1=O
- viability [1]: 91.5%
- Her2 level [2]: 85.5% (inactive)
- viability [3]: 91.5% (inactive)
- viability [4]: 102% (inactive)
- viability [5]: 103% (inactive)
- differential viability (reversal) ([6]; H69AR cells + 2 uM doxorubicin): 7.54% (inactive)
- viability [6, 9]: 95.4%
- viability [6, 10]: 103%
- inhibition [7]: -7.95% (inactive)
- inhibition [8]: -3.33% (inactive)

Compound: O=C(COC(=O)C1=COCCO1)Nc1ccccc1Oc1ccccc1
- viability [1]: 113%
- Her2 level [2]: 95% (inactive)
- viability [3]: 113% (inactive)
- viability [4]: 97.8% (inactive)
- viability [5]: 93.8% (inactive)
- differential viability (reversal) ([6]; H69AR cells + 2 uM doxorubicin): 5.48% (inactive)
- viability [6, 9]: 88.3%
- viability [6, 10]: 93.8%
- inhibition [7]: -7.37% (inactive)
- inhibition [8]: -1.64% (inactive)
